Test results from ChEMBL document CHEMBL5113423, “Discovery and preclinical profile of sudapyridine (WX-081), a novel anti-tuberculosis agent” (Bioorg Med Chem Lett, 2022).
≈ marks a conversion by molar mass, not a printed value.

How the values were obtained:
[1] = test system: Mycobacterium tuberculosis; assay: Antimycobacterial activity against Mycobacterium tuberculosis H37Rv assessed as mycobacterial growth inhibition by microplate alamar blue assay; assay type: functional
Procedure, shortened: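 M. tuberculosis H37Rv under normoxic conditions, microplate alamar blue assay (MABA) following Cho et al. Read-out is MIC.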

[2] = Drug concentration in Sprague-Dawley rat plasma at 5 mg/kg,po measured after 96 hrs; assay type: ADME, organism-based
Procedure, shortened: (§1)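 Tissue distribution study in CD-1 mice (6.25 mg/kg oral) and SD rats (5.0 mg/kg oral). Lung concentration (ng/g) and plasma concentration (ng/mL) measured 96 h after dosing. Lung/plasma ratio is lung concentration divided by plasma concentration.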

[3] = Volume of distribution at steady state in mouse at 1 mg/kg,iv; assay type: ADME, organism-based; conditions: in vivo, read-out: Vdss
Procedure, shortened: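 PK in CD-1 mice at 1 mg/kg iv and 6.25 mg/kg po. Vd, CL and t1/2 taken from the iv arm; Cmax, AUC0-last and F% taken from the oral arm.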

[4] = Clearance in mouse at 1 mg/kg,iv; assay type: ADME, organism-based; conditions: in vivo
Procedure, shortened: (§2)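 CD-1 mice. Single iv dose of 1 mg/kg. Clearance and half-life are derived from plasma concentration-time data.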

[5] = Apparent permeability across apical side to basolateral side in dog MDCK cells; assay type: ADME, cell-based, Canis lupus familiaris
[6] = target: T1, Cytochrome P450 1A2 (Homo sapiens, UniProt P05177); assay: Inhibition of CYP1A2 (unknown origin); assay type: ADME
T1 sequence (P05177 whole entry): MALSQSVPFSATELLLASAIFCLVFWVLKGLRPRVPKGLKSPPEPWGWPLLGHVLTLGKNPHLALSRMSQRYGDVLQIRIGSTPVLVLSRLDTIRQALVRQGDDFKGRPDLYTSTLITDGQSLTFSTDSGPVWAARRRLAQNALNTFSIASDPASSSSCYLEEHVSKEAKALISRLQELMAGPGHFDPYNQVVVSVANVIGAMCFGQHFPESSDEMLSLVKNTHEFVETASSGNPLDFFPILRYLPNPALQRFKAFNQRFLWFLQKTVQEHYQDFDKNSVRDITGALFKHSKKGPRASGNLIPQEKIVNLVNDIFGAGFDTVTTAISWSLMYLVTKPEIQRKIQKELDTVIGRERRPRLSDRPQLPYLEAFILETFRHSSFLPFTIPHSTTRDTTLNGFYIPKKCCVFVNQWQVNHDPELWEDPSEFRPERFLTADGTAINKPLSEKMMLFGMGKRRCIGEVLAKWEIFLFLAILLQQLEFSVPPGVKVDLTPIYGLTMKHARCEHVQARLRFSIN
Procedure, shortened: (§3)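 Each CYP isoform screened for inhibition at a single test concentration of 10 μM.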

[7] = Microsomal stability in mouse liver microsomes assessed as clearance; assay type: ADME, Microsome; conditions: read-out: CLH
[8] = Oral bioavailability in mouse at 6.25 mg/kg; assay type: ADME, organism-based; conditions: in vivo
[9] = Cmax in mouse at 6.25 mg/kg,po; assay type: ADME, organism-based; parameters: dose 6.25 mg/kg, route po; conditions: in vivo
[10] = AUC (0 to last) in Beagle dog at 2 mg/kg,po; assay type: ADME, organism-based, Canis lupus familiaris; parameters: time 0 - last, dose 2 mg/kg, route po; conditions: in vivo
[11] = Cytotoxicity against human HeLa cells; assay type: toxicity, cell-based
[12] = Volume of distribution at steady state in Sprague-Dawley rat at 1 mg/kg,iv; assay type: ADME, organism-based; conditions: in vivo, read-out: Vdss
Procedure, shortened: (§4)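 PK in SD rats (1 mg/kg iv, 5.0 mg/kg po) and Beagle dogs (0.5 mg/kg iv, 2.0 mg/kg po). Vd taken from the iv arm, alongside CL and t1/2. Cmax and AUC0-last taken from the oral arm; F% calculated.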

[13] = Oral bioavailability in Beagle dog at 2 mg/kg; assay type: ADME, organism-based, Canis lupus familiaris; conditions: in vivo
[14] = Oral bioavailability in Sprague-Dawley rat at 5 mg/kg; assay type: ADME, organism-based; conditions: in vivo
[15] = Apparent permeability across basolateral side to apical side in dog MDCK cells; assay type: ADME, cell-based, Canis lupus familiaris
[16] = Half life in mouse at 1 mg/kg,iv; assay type: ADME, organism-based; conditions: in vivo; procedure, shortened: as §2
[17] = AUC (0 to last) in mouse at 6.25 mg/kg,po; assay type: ADME, organism-based; parameters: time 0 - last, dose 6.25 mg/kg, route po; conditions: in vivo
[18] = Plasma protein binding in human assessed as bound fraction; assay type: ADME, cell-free; conditions: read-out: PPB
[19] = AUC (0 to last) in Sprague-Dawley rat at 5 mg/kg,po; assay type: ADME, organism-based; parameters: time 0 - last, dose 5 mg/kg, route po; conditions: in vivo
[20] = Microsomal stability in rat liver microsomes assessed as clearance; assay type: ADME, Microsome; conditions: read-out: CLH
[21] = target: Cytochrome P450 2C19 (Homo sapiens, UniProt P33261); assay: Inhibition of CYP2C19 (unknown origin); assay type: ADME; procedure, shortened: as §3
Cytochrome P450 2C19, sequence (P33261 whole entry): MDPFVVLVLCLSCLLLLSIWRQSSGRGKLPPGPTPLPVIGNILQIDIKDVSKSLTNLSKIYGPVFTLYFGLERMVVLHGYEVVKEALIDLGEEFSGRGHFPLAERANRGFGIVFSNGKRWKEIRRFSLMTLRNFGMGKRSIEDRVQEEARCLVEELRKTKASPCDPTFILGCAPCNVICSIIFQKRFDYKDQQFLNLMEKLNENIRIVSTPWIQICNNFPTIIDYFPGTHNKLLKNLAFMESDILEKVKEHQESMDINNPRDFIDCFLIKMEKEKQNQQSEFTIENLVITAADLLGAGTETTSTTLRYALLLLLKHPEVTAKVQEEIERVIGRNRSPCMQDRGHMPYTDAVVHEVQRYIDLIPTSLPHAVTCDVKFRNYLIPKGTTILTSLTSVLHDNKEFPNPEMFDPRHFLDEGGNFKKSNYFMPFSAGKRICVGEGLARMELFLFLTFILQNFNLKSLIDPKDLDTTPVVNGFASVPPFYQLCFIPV

[22] = Toxicity in Sprague-Dawley rat assessed as death at 200 mg/kg,po measured after 14 days; assay type: organism-based; conditions: in vivo, 336 h, time 14 day
Procedure, shortened: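 14-day pilot oral toxicology study in rats, 8 males and 8 females per dose level. Dosing once daily at 30, 100 and 200 mg/kg, with the reference drug at 200 mg/kg. Deaths counted over the 14 days; drug exposure (AUC) recorded in the high-dose groups.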

[23] = Toxicity in Beagle dog assessed as effect on electrocardiogram at 200 mg/kg,po; assay type: organism-based, Canis lupus familiaris; conditions: in vivo
Procedure, shortened: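 14-day GLP toxicology study in Beagle dogs; oral dosing once daily at 200 mg/kg, given in parallel with the reference drug. ECG recorded daily to detect qualitative changes and QTc interval prolongation.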

[24] = test system: Mycobacterium tuberculosis; assay: Antimycobacterial activity against Mycobacterium tuberculosis H37Rv assessed as mycobacterial growth inhibition by low oxygen recovery assay; assay type: functional
Procedure, shortened: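 M. tuberculosis H37Rv under hypoxic conditions, low-oxygen recovery assay (LORA) following Cho et al. Read-out is MIC.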

[25] = Drug concentration in Sprague-Dawley rat lung at 5 mg/kg,po measured after 96 hrs; assay type: ADME, organism-based; conditions: read-out: Ct; procedure, shortened: as §1
[26] = Drug concentration in CD-1 mouse plasma at 6.25 mg/kg,po measured after 96 hrs; assay type: ADME, organism-based; procedure, shortened: as §1
[27] = Half life in Beagle dog at 0.5 mg/kg,iv; assay type: ADME, organism-based, Canis lupus familiaris; conditions: in vivo
Procedure, shortened: (§5)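 Beagle dogs. Single iv dose of 0.5 mg/kg. Clearance and half-life are derived from plasma concentration-time data.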

[28] = AUC in Sprague-Dawley rat at 200 mg/kg,po measured after 14 days; assay type: ADME, organism-based; parameters: dose 200 mg/kg, time 14 day, route po; conditions: in vivo
Procedure, shortened: (§6)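 14-day pilot toxicology study in rats, 8 males and 8 females per dose level. Daily oral dosing, with 200 mg/kg as the high dose. Drug exposure is reported as AUC in µM·h.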

[29] = Clearance in Sprague-Dawley rat at 1 mg/kg,iv; assay type: ADME, organism-based; conditions: in vivo
Procedure, shortened: (§7)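 SD rats. Single iv dose of 1 mg/kg. Clearance and half-life are derived from plasma concentration-time data.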

[30] = Cmax in Sprague-Dawley rat at 5 mg/kg,po; assay type: ADME, organism-based; parameters: dose 5 mg/kg, route po; conditions: in vivo
[31] = target: Cytochrome P450 2D6 (Homo sapiens, UniProt P10635); assay: Inhibition of CYP2D6 (unknown origin); assay type: ADME; procedure, shortened: as §3
Cytochrome P450 2D6, sequence (P10635 whole entry): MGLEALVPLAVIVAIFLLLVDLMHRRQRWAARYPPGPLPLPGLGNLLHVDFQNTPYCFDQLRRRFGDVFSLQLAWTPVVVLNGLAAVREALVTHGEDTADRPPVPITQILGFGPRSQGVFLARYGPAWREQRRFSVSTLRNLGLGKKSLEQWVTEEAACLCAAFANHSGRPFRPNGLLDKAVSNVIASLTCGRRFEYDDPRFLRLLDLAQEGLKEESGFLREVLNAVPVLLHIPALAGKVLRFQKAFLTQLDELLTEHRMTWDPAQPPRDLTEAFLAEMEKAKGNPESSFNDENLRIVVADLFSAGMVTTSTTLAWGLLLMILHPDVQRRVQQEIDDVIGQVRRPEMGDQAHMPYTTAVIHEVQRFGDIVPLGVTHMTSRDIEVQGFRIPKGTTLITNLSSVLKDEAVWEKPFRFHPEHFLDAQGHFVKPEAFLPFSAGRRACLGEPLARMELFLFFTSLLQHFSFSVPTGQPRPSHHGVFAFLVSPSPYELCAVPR

[32] = test system: Mycobacterium tuberculosis; assay: Antimycobacterial activity against drug-sensitive Mycobacterium tuberculosis assessed as mycobacterial growth inhibition; assay type: functional
[33] = Drug concentration in CD-1 mouse lung at 6.25 mg/kg,po measured after 96 hrs; assay type: ADME, organism-based; conditions: read-out: Ct; procedure, shortened: as §1
[34] = target: Cytochrome P450 3A4 (Homo sapiens, UniProt P08684); assay: Inhibition of CYP3A4 (unknown origin); assay type: ADME; procedure, shortened: as §3
Cytochrome P450 3A4, sequence (P08684 whole entry): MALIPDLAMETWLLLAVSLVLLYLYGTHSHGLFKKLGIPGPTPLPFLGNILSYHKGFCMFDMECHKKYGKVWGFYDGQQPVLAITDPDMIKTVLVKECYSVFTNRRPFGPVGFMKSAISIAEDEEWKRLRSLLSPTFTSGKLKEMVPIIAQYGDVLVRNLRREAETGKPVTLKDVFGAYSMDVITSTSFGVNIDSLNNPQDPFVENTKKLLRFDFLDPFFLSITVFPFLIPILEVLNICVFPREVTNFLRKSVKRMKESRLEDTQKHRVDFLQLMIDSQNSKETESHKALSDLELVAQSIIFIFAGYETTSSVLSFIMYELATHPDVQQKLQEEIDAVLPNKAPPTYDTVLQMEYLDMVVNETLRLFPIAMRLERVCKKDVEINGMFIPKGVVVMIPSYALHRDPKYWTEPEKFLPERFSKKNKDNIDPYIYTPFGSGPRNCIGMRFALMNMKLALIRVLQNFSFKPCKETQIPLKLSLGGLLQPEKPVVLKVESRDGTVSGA

[35] = Microsomal stability in human liver microsomes assessed as clearance; assay type: ADME, Microsome; conditions: read-out: CLH
[36] = Ratio of drug concentration in Sprague-Dawley rat lung to plasma at 5 mg/kg,po measured after 96 hrs; assay type: ADME, organism-based; procedure, shortened: as §1
[37] = target: Voltage-gated inwardly rectifying potassium channel KCNH2 (Homo sapiens, UniProt Q12809); assay: Inhibition of human ERG; assay type: toxicity
Voltage-gated inwardly rectifying potassium channel KCNH2, sequence (Q12809 whole entry): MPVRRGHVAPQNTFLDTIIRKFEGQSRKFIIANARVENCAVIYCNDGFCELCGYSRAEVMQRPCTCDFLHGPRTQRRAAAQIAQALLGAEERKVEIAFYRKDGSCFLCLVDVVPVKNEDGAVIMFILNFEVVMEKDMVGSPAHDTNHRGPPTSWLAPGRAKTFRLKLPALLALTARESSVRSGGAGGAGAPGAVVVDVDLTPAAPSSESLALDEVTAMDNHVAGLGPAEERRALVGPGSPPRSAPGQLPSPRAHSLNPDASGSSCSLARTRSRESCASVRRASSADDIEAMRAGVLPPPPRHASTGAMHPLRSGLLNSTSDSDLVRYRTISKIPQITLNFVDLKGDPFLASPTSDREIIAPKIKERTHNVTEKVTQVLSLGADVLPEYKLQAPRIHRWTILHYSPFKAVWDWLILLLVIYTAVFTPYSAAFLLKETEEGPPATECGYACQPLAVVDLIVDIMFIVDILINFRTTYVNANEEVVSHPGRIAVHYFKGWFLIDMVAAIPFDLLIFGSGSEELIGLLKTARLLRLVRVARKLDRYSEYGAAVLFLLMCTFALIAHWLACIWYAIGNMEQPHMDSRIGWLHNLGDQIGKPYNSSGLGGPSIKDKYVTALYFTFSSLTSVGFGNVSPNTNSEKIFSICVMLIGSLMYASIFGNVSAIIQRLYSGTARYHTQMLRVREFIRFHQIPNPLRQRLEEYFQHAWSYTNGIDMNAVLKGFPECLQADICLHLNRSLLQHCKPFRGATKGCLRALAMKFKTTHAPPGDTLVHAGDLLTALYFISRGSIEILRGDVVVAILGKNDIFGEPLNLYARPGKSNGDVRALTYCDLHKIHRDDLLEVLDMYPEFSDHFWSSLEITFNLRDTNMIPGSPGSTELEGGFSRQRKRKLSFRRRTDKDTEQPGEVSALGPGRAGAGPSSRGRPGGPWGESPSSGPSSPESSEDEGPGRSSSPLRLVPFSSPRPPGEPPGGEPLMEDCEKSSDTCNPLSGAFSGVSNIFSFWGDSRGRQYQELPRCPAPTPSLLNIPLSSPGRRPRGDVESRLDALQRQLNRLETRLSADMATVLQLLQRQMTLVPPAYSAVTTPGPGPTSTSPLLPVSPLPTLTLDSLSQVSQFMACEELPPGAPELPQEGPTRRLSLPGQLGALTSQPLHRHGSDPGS

[38] = Cytotoxicity against African green monkey Vero cells; assay type: toxicity, cell-based; conditions: chlorocebus sabaeus
[39] = Efflux ratio of apparent permeability across basolateral to apical over apical to basolateral membrane in dog MDCK cells; assay type: ADME, cell-based, Canis lupus familiaris
[40] = Plasma protein binding in rat assessed as bound fraction; assay type: ADME, cell-free; conditions: read-out: PPB
[41] = Ratio of drug concentration in CD-1 mouse lung to plasma at 6.25 mg/kg,po measured after 96 hrs; assay type: ADME, organism-based; procedure, shortened: as §1
[42] = Volume of distribution at steady state in Beagle dog at 0.5 mg/kg,iv; assay type: ADME, organism-based, Canis lupus familiaris; conditions: in vivo, read-out: Vdss; procedure, shortened: as §4
[43] = Clearance in Beagle dog at 0.5 mg/kg,iv; assay type: ADME, organism-based, Canis lupus familiaris; conditions: in vivo; procedure, shortened: as §5
[44] = target: Cytochrome P450 2C9 (Homo sapiens, UniProt P11712); assay: Inhibition of CYP2C9 (unknown origin); assay type: ADME; procedure, shortened: as §3
Cytochrome P450 2C9, sequence (P11712 whole entry): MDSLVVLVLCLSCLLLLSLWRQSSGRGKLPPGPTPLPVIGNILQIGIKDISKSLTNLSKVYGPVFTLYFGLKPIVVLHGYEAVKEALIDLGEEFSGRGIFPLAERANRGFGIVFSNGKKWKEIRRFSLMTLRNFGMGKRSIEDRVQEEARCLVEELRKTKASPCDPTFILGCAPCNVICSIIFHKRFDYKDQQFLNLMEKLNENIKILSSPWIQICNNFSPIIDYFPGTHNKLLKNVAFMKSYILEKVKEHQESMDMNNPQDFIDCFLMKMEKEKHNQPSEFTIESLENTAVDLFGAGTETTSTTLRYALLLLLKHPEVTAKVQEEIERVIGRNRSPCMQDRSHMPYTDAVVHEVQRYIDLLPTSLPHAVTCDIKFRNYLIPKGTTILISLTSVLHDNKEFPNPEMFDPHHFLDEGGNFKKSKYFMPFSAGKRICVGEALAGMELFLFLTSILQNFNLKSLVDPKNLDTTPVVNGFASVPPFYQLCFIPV

[45] = Cmax in Beagle dog at 2 mg/kg,po; assay type: ADME, organism-based, Canis lupus familiaris; parameters: dose 2 mg/kg, route po; conditions: in vivo
[46] = Half life in Sprague-Dawley rat at 1 mg/kg,iv; assay type: ADME, organism-based; conditions: in vivo; procedure, shortened: as §7
[47] = AUC in Sprague-Dawley rat at 200 mg/kg,po measured after 12 days; assay type: ADME, organism-based; parameters: time 12 day, dose 200 mg/kg, route po; conditions: in vivo; procedure, shortened: as §6
[48] = Toxicity in Sprague-Dawley rat assessed as death at 200 mg/kg,po measured after 12 days; assay type: organism-based; conditions: in vivo, 288 h, time 12 day

SMILES: COc1nc(-c2ccc(Cl)cc2)ccc1[C@@H](c1ccccc1)[C@@](O)(CCN(C)C)c1cccc2ccccc12
- MIC [1]: 0.08 µg/mL (≈ 0.149 µM)
- concentration at 96 h [2]: 4.74 ng/mL
- Vd [3]: 10.4 L/kg
- clearance [4]: 3.59 mL/min/kg
- Papp A→B [5]: 0.04 ×10⁻⁶ cm/s
- IC50 [6]: > 10 µM
- microsomal CLint [7]: 71.3 µL/min/mg
- bioavailability [8]: 40.7%
- Cmax [9]: 503 ng/mL
- AUC(0-t) [10]: 8500 ng·h/mL
- CC50 [11]: > 64 µg/mL
- Vd [12]: 9.2 L/kg
- bioavailability [13]: 58.9%
- bioavailability [14]: 36.7%
- Papp B→A [15]: 0.11 ×10⁻⁶ cm/s
- half-life [16]: 46.3 h
- AUC(0-t) [17]: 10200 ng·h/mL
- fraction unbound [18]: < 0.01
- AUC(0-t) [19]: 4080 ng·h/mL
- microsomal CLint [20]: 45.7 µL/min/mg
- IC50 [21]: > 10 µM
- Activity [22]: Toxic
- Activity [23]: Non-Toxic
- MIC [24]: 0.56 µg/mL (≈ 1.04 µM)
- concentration at 96 h [25]: 337 ng/g
- concentration at 96 h [26]: 25.4 ng/mL
- half-life [27]: 56.2 h
- AUC at 336 h [28]: 248 µM·h
- clearance [29]: 8.25 mL/min/kg
- Cmax [30]: 328 ng/mL
- IC50 [31]: > 10 µM
- MIC50 [32]: 0.083 µg/mL (≈ 0.155 µM)
- MIC90 [32]: 0.152 µg/mL (≈ 0.283 µM)
- concentration at 96 h [33]: 857 ng/g
- IC50 [34]: > 10 µM
- microsomal CLint [35]: 39.4 µL/min/mg
- Kp at 96 h [36]: 71.1
- IC50 [37]: > 30 µM
- CC50 [38]: > 50 µg/mL
- efflux ratio [39]: 2.54
- fraction unbound [40]: < 0.01
- Kp at 96 h [41]: 33.7
- Vd [42]: 6.04 L/kg
- clearance [43]: 2.04 mL/min/kg
- IC50 [44]: > 10 µM
- Cmax [45]: 390 ng/mL
- half-life [46]: 25.6 h

SMILES: COc1nc2ccc(Br)cc2cc1[C@@H](c1ccccc1)[C@@](O)(CCN(C)C)c1cccc2ccccc12 [BEDAQUILINE]
- MIC [1]: 0.03 µg/mL (≈ 0.054 µM)
- concentration at 96 h [2]: 1.52 ng/mL
- Papp A→B [5]: 0.06 ×10⁻⁶ cm/s
- IC50 [6]: > 10 µM
- CC50 [11]: > 64 µg/mL
- AUC at 288 h [47]: 109 µM·h
- Activity [48]: Toxic
- Papp B→A [15]: 0.09 ×10⁻⁶ cm/s
- fraction unbound [18]: < 0.01
- IC50 [21]: > 10 µM
- Activity [23]: 10%
- MIC [24]: < 0.2 µg/mL
- concentration at 96 h [25]: 58.8 ng/g
- concentration at 96 h [26]: 4.56 ng/mL
- IC50 [31]: > 10 µM
- MIC50 [32]: 0.029 µg/mL (≈ 0.0522 µM)
- MIC90 [32]: 0.043 µg/mL (≈ 0.0774 µM)
- concentration at 96 h [33]: 135 ng/g
- Kp at 96 h [36]: 38.7
- CC50 [38]: > 50 µg/mL
- fraction unbound [40]: < 0.01
- Kp at 96 h [41]: 29.6
- IC50 [44]: > 10 µM
